Calls of active or inactive are those of the source. The rule behind the calls is not given here.
What was measured:
A-375 [1] = assay: Cytotoxicity in human A375 cells assessed as reduction in cell viability by Cell-titer-Lumi assay; assay type: functional, cell-based
In short: (§1)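 Cells grown in DMEM with 10% FBS at 37 °C, 5% CO2. Seeded at 2000 cells/well, then treated across a 12-point serial dilution. Viability read after three days by CellTiter-Lumi luminescence. IC50 obtained by nonlinear least-squares regression of dose-response curves. Lines STR-authenticated and mycoplasma-free.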

HT-29 = assay: Cytotoxicity in human HT-29 cells assessed as reduction in cell viability by Cell-titer-Lumi assay; assay type: functional, cell-based; in short: as §1
[2] = biological target: Serine/threonine-protein kinase B-raf (Homo sapiens, UniProt P15056, V600E); assay: Binding affinity to DNA-tagged BRAF (unknown origin) V600E mutant by KINOMEscan assay
[3] = biological target: T1, Serine/threonine-protein kinase B-raf (Homo sapiens, UniProt P15056); assay: Binding affinity to DNA-tagged BRAF (unknown origin) by KINOMEscan assay
[4] = test system: Protein cereblon/Serine/threonine-protein kinase B-raf (Homo sapiens), P15056+Q96SW2 [V600E]; assay: Protac activity at CRBN/BRAF V600E mutant in human A375 cells assessed as induction of BRAF V600E mutant degradation at 1 to 1000 nM incubated for 16 hrs by immunoblotting; assay type: cell-based
In short: (§2)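 A375 cells (BRAF-V600E, DMEM with 10% FBS, 37 °C, 5% CO2) were exposed to DMSO or a serial dilution of degrader for 16 h. Cells were lysed in cold RIPA with protease and phosphatase inhibitors, protein was measured by BCA, and samples were run on SDS-PAGE. Blots were probed for BRAF, p-ERK1/2 and α-tubulin, detected by ECL, and bands were quantitated.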

HaCaT = assay: Cytotoxicity in human HaCaT cells assessed as reduction in cell viability at 10 nM to 10 uM by Cell-titer-Lumi assay; assay type: cell-based; in short: as §1
WI-38 = assay: Cytotoxicity in human WI38 cells assessed as reduction in cell viability at 10 nM to 10 uM by Cell-titer-Lumi assay; assay type: cell-based; conditions: wi-38, 10 nM to 10 uM; in short: as §1
IMR-90 = assay: Cytotoxicity in human IMR90 cells assessed as reduction in cell viability at 10 nM to 10 uM by Cell-titer-Lumi assay; assay type: cell-based; conditions: imr-90, 10 nM to 10 uM; in short: as §1
[5] = test system: Protein cereblon/Serine/threonine-protein kinase B-raf (Homo sapiens), P15056+Q96SW2 [V600E]; assay: Protac activity at CRBN/BRAF V600E mutant in human A375 cells assessed as reduction in BRAF V600E mutant-mediated ERK phosphorylation at 1 to 1000 nM incubated for 16 hrs by immunoblotting; assay type: cell-based; in short: as §2
[6] = test system: Protein cereblon/Serine/threonine-protein kinase B-raf (Homo sapiens), P15056+Q96SW2 [V600E]; assay: Protac activity at CRBN/BRAF V600E mutant in human A375 cells assessed as reduction in BRAF V600E mutant-mediated ERK phosphorylation at 1 to 1000 nM incubated for 2 hrs by immunoblotting; assay type: cell-based
[7] = biological target: T2, Protein cereblon/Serine/threonine-protein kinase B-raf (Homo sapiens) (UniProt P15056+Q96SW2); assay: Protac activity at CRBN/BRAF in human A549 cells assessed as induction of BRAF degradation at 15 to 1000 nM incubated for 16 hrs by immunoblotting; assay type: cell-based
In short: (§3)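 A549 cells carrying wild-type BRAF (DMEM, 10% FBS) were treated with DMSO or a 3-fold serial dilution of compound for 16 h. BRAF was read by immunoblotting: RIPA lysis, BCA protein assay, SDS-PAGE, anti-BRAF antibody with α-tubulin as loading control, ECL detection and densitometric quantitation.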

[8] = test system: Protein cereblon/Serine/threonine-protein kinase B-raf (Homo sapiens), P15056+Q96SW2 [V600E]; assay: Protac activity at CRBN/BRAF V600E mutant kinase domain (unknown origin) expressed in human A375 cells assessed as induction of BRAF V600E mutant degradation at 1 to 1000 nM incubated for 16 hrs by immunoblotting; assay type: cell-based
In short: (§4)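 A375 lines stably expressing the BRAF-V600E or wild-type BRAF kinase domain were made by lentiviral transduction and kept in 1 µg/mL puromycin. They were treated with DMSO or a 3-fold serial dilution of compound for 16 h. Kinase-domain levels were read by immunoblotting of RIPA lysates with ECL and band quantitation.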

[9] = biological target: T2, Protein cereblon/Serine/threonine-protein kinase B-raf (Homo sapiens); assay: Protac activity at CRBN/BRAF kinase domain (unknown origin) expressed in human A375 cells assessed as induction of BRAF degradation at 1 to 1000 nM incubated for 16 hrs by immunoblotting; assay type: cell-based; in short: as §4
A-375 [10] = assay: Inhibition of colony formation in human A375 cells at 40 to 1000 nM incubated for 7 days by crystal violet staining based assay; assay type: functional, cell-based
In short: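 A375 plated at 200 cells/well, dosed the following day with DMSO or compound. After seven days, cells fixed and stained with 0.5% crystal violet, and colonies counted. Data as mean ± SD; Student's t-test against corresponding control groups.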

[11] = test system: Protein cereblon/Serine/threonine-protein kinase B-raf (Homo sapiens), P15056+Q96SW2 [V600E]; assay: Protac activity at CRBN/BRAF V600E mutant in human A375 cells assessed as induction of BRAF V600E mutant degradation at 500 nM incubated for 6 hrs after 1 hr pre-treatment with 10 uM pomalidomide by immunoblotting
[12] = test system: Protein cereblon/Serine/threonine-protein kinase B-raf (Homo sapiens), P15056+Q96SW2 [V600E]; assay: Protac activity at CRBN/BRAF V600E mutant in human A375 cells assessed as induction of BRAF V600E mutant degradation at 500 nM incubated for 6 hrs after 1 hr pre-treatment with 20 uM proteasome inhibitor MG132 by immunoblotting
[13] = test system: Protein cereblon/Serine/threonine-protein kinase B-raf (Homo sapiens), P15056+Q96SW2 [V600E]; assay: Protac activity at CRBN/BRAF V600E mutant in human A375 cells assessed as induction of BRAF V600E mutant degradation at 500 nM incubated for 6 hrs after 1 hr pre-treatment with 200 nM proteasome inhibitor bortezomib by immunoblotting
[14] = test system: Protein cereblon/Serine/threonine-protein kinase B-raf (Homo sapiens), P15056+Q96SW2 [V600E]; assay: Protac activity at CRBN/BRAF V600E mutant in human A375 cells assessed as induction of BRAF V600E mutant degradation at 500 nM incubated for 6 hrs after 1 hr pre-treatment with 1 uM NEDD8-activating enzyme inhibitor […] by immunoblotting
[15] = test system: Serine/threonine-protein kinase B-raf (Homo sapiens), P15056 [V600E]; assay: Potency index, ratio of Kd for vemurafenib to Kd of test compound for binding affinity to DNA-tagged BRAF (unknown origin) V600E mutant by KINOMEscan assay
[16] = biological target: T1, Serine/threonine-protein kinase B-raf; assay: Potency index, ratio of Kd for vemurafenib to Kd of test compound for binding affinity to DNA-tagged BRAF (unknown origin) by KINOMEscan assay
[17] = biological target: T2, Protein cereblon/Serine/threonine-protein kinase B-raf (Homo sapiens); assay: Protac activity at CRBN/BRAF in human A549 cells assessed as induction of BRAF degradation at 1 to 1000 nM incubated for 16 hrs by immunoblotting; assay type: cell-based; in short: as §3

T1 sequence (P15056 whole entry): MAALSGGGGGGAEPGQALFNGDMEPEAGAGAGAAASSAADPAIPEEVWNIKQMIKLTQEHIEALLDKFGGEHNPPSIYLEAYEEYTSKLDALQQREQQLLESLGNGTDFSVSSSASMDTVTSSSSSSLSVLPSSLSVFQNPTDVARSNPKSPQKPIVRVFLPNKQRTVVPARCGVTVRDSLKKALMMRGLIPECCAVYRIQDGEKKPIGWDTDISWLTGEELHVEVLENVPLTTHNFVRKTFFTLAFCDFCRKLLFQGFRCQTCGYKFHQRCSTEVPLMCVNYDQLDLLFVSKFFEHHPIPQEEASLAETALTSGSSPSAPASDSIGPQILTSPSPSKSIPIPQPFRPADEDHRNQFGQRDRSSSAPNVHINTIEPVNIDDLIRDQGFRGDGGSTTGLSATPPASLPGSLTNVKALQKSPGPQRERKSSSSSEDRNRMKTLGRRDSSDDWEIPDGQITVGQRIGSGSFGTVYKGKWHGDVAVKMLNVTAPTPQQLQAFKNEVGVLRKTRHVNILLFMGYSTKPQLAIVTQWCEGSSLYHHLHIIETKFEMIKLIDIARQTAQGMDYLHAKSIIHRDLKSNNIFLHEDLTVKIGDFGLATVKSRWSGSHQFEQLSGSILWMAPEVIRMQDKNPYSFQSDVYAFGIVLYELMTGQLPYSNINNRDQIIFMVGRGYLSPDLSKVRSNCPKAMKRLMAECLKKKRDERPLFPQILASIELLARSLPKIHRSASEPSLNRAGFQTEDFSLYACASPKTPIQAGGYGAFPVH
T2 sequence (P15056 whole entry, looked up): as the sequence (P15056 whole entry) above
T2 sequence (Q96SW2 whole entry, looked up): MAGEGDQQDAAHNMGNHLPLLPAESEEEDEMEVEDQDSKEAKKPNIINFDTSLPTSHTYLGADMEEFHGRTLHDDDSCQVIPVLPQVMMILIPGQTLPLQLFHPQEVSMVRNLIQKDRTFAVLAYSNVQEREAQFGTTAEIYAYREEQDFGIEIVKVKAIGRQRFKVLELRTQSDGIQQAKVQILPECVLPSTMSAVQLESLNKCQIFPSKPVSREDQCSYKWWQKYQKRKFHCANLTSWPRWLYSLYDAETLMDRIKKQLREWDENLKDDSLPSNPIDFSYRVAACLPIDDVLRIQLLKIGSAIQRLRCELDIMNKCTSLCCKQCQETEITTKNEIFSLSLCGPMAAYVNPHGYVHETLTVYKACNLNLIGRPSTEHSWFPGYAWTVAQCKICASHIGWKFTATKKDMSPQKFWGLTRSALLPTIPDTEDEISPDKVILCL
Serine/threonine-protein kinase B-raf (Homo sapiens, UniProt P15056, V600E), sequence (P15056 2-766 V600E limits assumed): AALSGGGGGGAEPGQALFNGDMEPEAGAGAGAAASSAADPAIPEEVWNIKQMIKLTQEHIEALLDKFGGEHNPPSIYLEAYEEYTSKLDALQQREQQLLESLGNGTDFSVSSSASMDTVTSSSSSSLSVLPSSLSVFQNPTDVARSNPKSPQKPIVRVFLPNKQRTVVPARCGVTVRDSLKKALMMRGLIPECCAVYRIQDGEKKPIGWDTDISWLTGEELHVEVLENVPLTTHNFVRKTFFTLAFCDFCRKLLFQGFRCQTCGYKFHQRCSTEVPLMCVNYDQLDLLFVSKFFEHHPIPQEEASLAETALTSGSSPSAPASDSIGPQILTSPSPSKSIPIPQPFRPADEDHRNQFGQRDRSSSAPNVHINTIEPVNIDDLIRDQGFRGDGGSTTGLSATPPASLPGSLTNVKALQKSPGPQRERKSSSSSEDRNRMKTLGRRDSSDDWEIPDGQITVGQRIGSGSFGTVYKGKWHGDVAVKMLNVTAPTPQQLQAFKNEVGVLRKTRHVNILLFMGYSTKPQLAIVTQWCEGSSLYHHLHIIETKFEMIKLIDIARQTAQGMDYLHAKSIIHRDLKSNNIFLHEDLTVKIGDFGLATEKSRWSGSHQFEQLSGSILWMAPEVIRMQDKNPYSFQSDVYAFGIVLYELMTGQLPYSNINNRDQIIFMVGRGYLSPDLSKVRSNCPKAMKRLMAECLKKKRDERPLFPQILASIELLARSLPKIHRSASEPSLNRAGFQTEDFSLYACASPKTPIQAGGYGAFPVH
Serine/threonine-protein kinase B-raf (Homo sapiens), P15056 [V600E], sequence (P15056 whole entry V600E): as the sequence (P15056 whole entry) above, with V600E counted along it

Row | SMILES | IC50 (A-375 [1]) | IC50 (HT-29) | Kd [2] | Kd [3] | Activity [4] | Activity (HaCaT) | Activity (WI-38) | Activity (IMR-90) | Activity [5] | Activity [8] | Activity [9] | inhibition (A-375 [10]) | Activity [11] | Activity [12] | Activity [13] | Activity [14] | further results
1 | CCCS(=O)(=O)Nc1ccc(F)c(C(=O)c2c[nH]c3ncc(-c4ccc(Cl)cc4)cc23)c1F [VEMURAFENIB] | 116 nM | 164 nM |  |  |  |  |  |  |  |  |  |  |  |  |  |  | 
2 | CCCS(=O)(=O)Nc1ccc(F)c(C(=O)c2c[nH]c3ncc(-c4ccc(CNC(=O)CCCCNc5ccc6c(c5)C(=O)N(C5CCC(=O)N(C)C5=O)C6=O)cc4)cc23)c1F (centres undefined) | 492 nM | 459 nM | 7.3 nM | 5.1 nM | inactive | Non-Toxic | Non-Toxic | Non-Toxic |  |  |  |  |  |  |  |  | 
3 | CCCS(=O)(=O)Nc1ccc(F)c(-n2cc(-c3cncnc3)c3nc(N(C)C4CCN(C(=O)CCOCCOCCOCCNc5cccc6c5C(=O)N(C5CCC(=O)NC5=O)C6=O)CC4)ccc32)c1F (centres undefined) | 46.5 nM | 51 nM | 2 nM | 2.4 nM | Dose-dependent effect | Non-Toxic | Non-Toxic | Non-Toxic | Dose-dependent effect | Active | inactive | Active | inactive | inactive | inactive | inactive | Activity [6]: Active; Activity [7]: inactive
4 | CCCS(=O)(=O)Nc1ccc(F)c(C(=O)c2c[nH]c3ncc(-c4ccc(CNC(=O)CCCCNc5ccc6c(c5)C(=O)N(C5CCC(=O)NC5=O)C6=O)cc4)cc23)c1F (centres undefined) | 500 nM | 124 nM | 14.4 nM | 9.5 nM | Dose-dependent effect | Non-Toxic | Non-Toxic | Non-Toxic | Dose-dependent effect | Active | inactive | Active | inactive | inactive | inactive | inactive | Ratio [15]: 4 to 5; Ratio [16]: 4 to 5; Activity [17]: inactive
5 | CCCS(=O)(=O)Nc1ccc(F)c(-n2cc(-c3cncnc3)c3nc(N(C)C4CCN(CC)CC4)ccc32)c1F [XP-102] | 6.3 nM | 1.7 nM | 0.33 nM | 0.37 nM |  |  |  |  |  |  |  |  |  |  |  |  | 
6 | CCCS(=O)(=O)Nc1ccc(F)c(-n2cc(-c3cncnc3)c3nc(N(C)C4CCN(C(=O)CCOCCOCCOCCNc5cccc6c5C(=O)N(C5CCC(=O)N(C)C5=O)C6=O)CC4)ccc32)c1F (centres undefined) | 190 nM | 348 nM | 2.7 nM | 2.6 nM | inactive | Non-Toxic | Non-Toxic | Non-Toxic |  |  |  |  |  |  |  |  | 
